Published values gathered from unrelated publications.
Protocols differ between the studies behind these lines.
Target: Casein kinase I isoform alpha (CSNK1A1, Homo sapiens, UniProt P48729)

Structure (SMILES) | test | setting | remaining binding
O=C(c1ccc(Nc2ncc(Cl)c(-c3cc4ccccc4s3)n2)cc1)N1CCC(N2CCCC2)CC1 | binding, competition with immobilised ligand | 1 µM | 67%
C[C@H]1CCN(c2nccc(-c3cnn4ncccc34)n2)C1 | binding | 1 µM | 47%
O=C(NCCCN1CCOCC1)c1ccc(Nc2ncc(Cl)c(-c3ccc(Cl)s3)n2)cc1 | binding, competition with immobilised ligand | 1 µM | 100%
CN(C)c1ncc(F)c(-c2cnn3ncccc23)n1 | binding | 1 µM | 98%
COc1cnc(Nc2cccc(S(N)(=O)=O)c2)nc1N1CCN(c2ccccc2)CC1 | binding, competition with immobilised ligand | 1 µM | 93%
CCC(=N\O)/C(C)=C/c1ccc(F)cc1 | cell-free assay, competition with immobilised ligand | 1 µM | 74%
O=C(NCC1CCOCC1)c1n[nH]cc1NC(=O)c1c(F)cccc1F | binding, competition with immobilised ligand | 1 µM | 77%
Cc1cc(C)c(-n2ccn3nc(-c4cccnc4)cc23)cc1NC(=O)c1cc(C#N)cc(S(F)(F)(F)(F)F)c1 | cell-free assay, competition with immobilised ligand | 0.1 µM | 67%
COc1cnc(Nc2cccc(S(N)(=O)=O)c2)nc1N1CCN(c2ccccc2)C(=O)C1 | binding, competition with immobilised ligand | 1 µM | 93%
N[C@H]1CCN(c2nccc(-c3cnn4ncccc34)n2)C1 | binding | 1 µM | 41%
CC1=C(C#N)C(c2ccc3c(c2)c(NC(=O)c2ccccc2C)nn3C)C(C#N)=C(C)N1 | cell-free assay, competition with immobilised ligand | 1 µM | 70%
O=C(c1ccc(Nc2nccc(-c3cc4ccccc4s3)n2)cc1)N1CCC(N2CCCC2)CC1 | binding, competition with immobilised ligand | 1 µM | 78%
COc1ccc2c(c1)O[C@H](c1ccc(OC)c(OC)c1)C[C@@H]2NC(=O)C1(c2ccc3c(c2)OC(F)(F)O3)CC1 | cell-free assay, competition with immobilised ligand | 1 µM | 82%
FC(F)(F)Oc1cccc(-c2cnc3ccc(-c4ccncc4)nn23)c1 | cell-free assay, competition with immobilised ligand | 5 µM | 52%
CN(C)c1nccc(-c2cnn3ncccc23)n1 | binding | 1 µM | 60%
CS(=O)(=O)N1CCCC(NC(=O)[C@H](CCC2CCCCC2)NC(=O)c2ccc(CNc3ncnc4c3nnn4-c3ccccc3)cc2)C1 (stereo partly shown) | cell-free assay, competition with immobilised ligand | 0.1 µM | 99%
F[C@@H]1CCN(c2nccc(-c3cnn4ncccc34)n2)C1 | binding | 1 µM | 90%
c1cncc(-c2cccc(Nc3nccc(NC4CCCCC4)n3)c2)c1 | binding, competition with immobilised ligand | 10 µM | 71%
O=C(N1CCS(=O)(=O)CC1)N1C[C@H](c2ccc(OC(F)(F)F)cc2)C[C@H](c2nc(C3CC3)no2)C1 | cell-free assay, competition with immobilised ligand | 1 µM | 100%
COc1ccnn2ncc(-c3ccnc(N(C)C)n3)c12 | binding | 1 µM | 55%
O=C(NC[C@@H]1[C@H]2CN(C(=O)OCc3cc(C(F)(F)F)cc(C(F)(F)F)c3)C[C@@H]12)c1ccc2[nH]nnc2c1 | cell-free assay, competition with immobilised ligand | 1 µM | 100%
CN(c1nccc(-c2cnn3ncccc23)n1)C1CC1 | binding | 1 µM | 88%
